Reference: ChEMBL document CHEMBL1155202, “Synthesis and anticancer activity of novel 3,4-diarylthiazol-2(3H)-ones (imines)” (Bioorg Med Chem Lett, 2009)

Legend:
CCRF-CEM = test: Anticancer activity against human CCRF-CEM cells after 72 hrs; format: functional, cell-based
How it was run: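 CEM human leukemia cells were exposed to compounds. IC50 was defined as the concentration required to inhibit 50% of cell proliferation.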

Bel-7402 = test: Anticancer activity against human Bel7402 cells after 72 hrs; format: functional, cell-based; details: Bel-7402, 72 h
How it was run: (§1)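 Solid human tumour lines (liver Bel-7402, HepG2, SMMC-7721; breast MCF-7; pancreatic SW-1990; colon HCT116) were exposed to compounds. IC50 was taken as the concentration inhibiting 50% of cell proliferation. CA-4 served as positive control.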

HepG2 [1] = test: Cell cycle arrest in human HepG2 cells assessed as increase in G2/M phase cells after 20 hrs by flow cytometry using propidium iodide staining; format: functional, cell-based; details: for EC50: HepG2, 20 h
How it was run: (§2)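 HepG2 cells were left untreated or treated with compounds across a dose range for 20 h at 37 °C. CA-4 served as positive control. Cell-cycle phase distribution (G1, S, G2/M fractions) was then analysed by flow cytometry.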

MCF7 = test: Anticancer activity against human MCF7 cells after 72 hrs; format: functional, cell-based; details: MCF7, 72 h; how it was run: as §1
HepG2 [2] = test: Anticancer activity against human HepG2 cells after 72 hrs; format: functional, cell-based; details: HepG2, 72 h; how it was run: as §1
SW1990 = test: Anticancer activity against human SW1990 cells after 72 hrs; format: functional, cell-based; details: SW1990, 72 h; how it was run: as §1
HCT-116 = test: Anticancer activity against human HCT116 cells after 72 hrs; format: functional, cell-based; details: HCT-116, 72 h; how it was run: as §1
SMMC-7721 = test: Anticancer activity against human SMMC7721 cells after 72 hrs; format: functional, cell-based; details: SMMC-7721, 72 h; how it was run: as §1
HepG2 [3] = test: Cell cycle arrest in human HepG2 cells assessed as decrease in S phase cells after 20 hrs by flow cytometry using propidium iodide staining; format: functional, cell-based; how it was run: as §2
HepG2 [4] = test: Ratio of Compound EC50 to Combrestatin A4 EC50 for cell cycle arrest in human HepG2 cells assessed as increase in G2/M phase cells after 20 hrs by flow cytometry using propidium iodide staining; format: functional
HepG2 [5] = test: Cell cycle arrest in human HepG2 cells assessed as decrease in G1 phase cells after 20 hrs by flow cytometry using propidium iodide staining; format: functional, cell-based; how it was run: as §2

## COc1ccc(-c2c(Cl)sc(=O)n2-c2cc(OC)c(OC)c(OC)c2)cc1[N+](=O)[O-]
CCRF-CEM
  IC50: 7.5 µM

## COc1ccc(-n2c(-c3cc(OC)c(OC)c(OC)c3)csc2=O)cc1N
CCRF-CEM
  IC50: 10.1 µM

## COc1ccc(-n2c(-c3cc(OC)c(OC)c(OC)c3)c(Cl)sc2=O)cc1N
CCRF-CEM
  IC50: 16.2 µM

## COc1ccc(-n2c(-c3cc(OC)c(OC)c(OC)c3)csc2=O)cc1[N+](=O)[O-]
CCRF-CEM
  IC50: 2.7 µM

## COc1ccc(-c2c(Cl)sc(=O)n2-c2cc(OC)c(OC)c(OC)c2)cc1
CCRF-CEM
  IC50: > 20 µM

## COc1ccc(/C=C\c2cc(OC)c(OC)c(OC)c2)cc1O [COMBRETASTATIN A4]
CCRF-CEM
  IC50: 0.002 µM
Bel-7402
  IC50: 1.72 µM
HepG2 [1]
  EC50: < 0.03 µM
MCF7
  IC50: 0.03 µM
HepG2 [2]
  IC50: 0.006 µM
SW1990
  IC50: 0.25 µM
HCT-116
  IC50: 0.006 µM
SMMC-7721
  IC50: 0.29 µM

## COc1ccc(-n2c(-c3cc(OC)c(OC)c(OC)c3)csc2=N)cc1
CCRF-CEM
  IC50: 13.2 µM

## COc1ccc(-c2csc(=O)n2-c2cc(OC)c(OC)c(OC)c2)cc1[N+](=O)[O-]
CCRF-CEM
  IC50: 8.2 µM

## COc1ccc(-c2csc(=N)n2-c2ccc(OC)cc2)cc1
CCRF-CEM
  IC50: > 20 µM

## COc1ccc(-n2c(-c3cc(OC)c(OC)c(OC)c3)csc2=O)cc1
CCRF-CEM
  IC50: 14.9 µM

## COc1ccc(-n2c(-c3cc(OC)c(OC)c(OC)c3)c(Cl)sc2=O)cc1[N+](=O)[O-]
CCRF-CEM
  IC50: > 20 µM

## COc1ccc(-c2csc(=O)n2-c2cc(OC)c(OC)c(OC)c2)cc1
CCRF-CEM
  IC50: 1.8 µM

## COc1ccc(-c2csc(=O)n2-c2cc(OC)c(OC)c(OC)c2)cc1N
CCRF-CEM
  IC50: 0.24 µM
Bel-7402
  IC50: 3.3 µM
HepG2 [3]
  Activity: Dose-dependent effect
HepG2 [1]
  Activity: Dose-dependent effect
  EC50: 3.89 µM
HepG2 [4]
  Ratio EC50: 130
HepG2 [5]
  Activity: Dose-dependent effect
MCF7
  IC50: 4.4 µM
HepG2 [2]
  IC50: 4.5 µM
SW1990
  IC50: 20.3 µM
HCT-116
  IC50: 3.4 µM
SMMC-7721
  IC50: 7.4 µM

## COc1ccc(-c2csc(=N)n2-c2cc(OC)c(OC)c(OC)c2)cc1
CCRF-CEM
  IC50: 1.5 µM

## COc1ccc(-c2c(Cl)sc(=O)n2-c2cc(OC)c(OC)c(OC)c2)cc1N
CCRF-CEM
  IC50: 0.12 µM
Bel-7402
  IC50: 23.4 µM
HepG2 [1]
  EC50: > 250 µM
MCF7
  IC50: 52.5 µM
HepG2 [2]
  IC50: 96 µM
SW1990
  IC50: 56.7 µM
HCT-116
  IC50: 85.1 µM
SMMC-7721
  IC50: 118 µM

## COc1ccc(-n2c(-c3cc(OC)c(OC)c(OC)c3)c(Cl)sc2=O)cc1
CCRF-CEM
  IC50: 13.8 µM
